Measured values taken from ChEMBL document CHEMBL4765355, “Synthesis of adenine dinucleosides SAM analogs as specific inhibitors of SARS-CoV nsp14 RNA cap guanine-N7-methyltransferase” (Eur J Med Chem, 2020).
pIC50, pKd: −log10 of the molar value. The source made the active and inactive calls. No cut-off for these calls is given here.

How the values were obtained:
[1] = tested on: Severe acute respiratory syndrome-related coronavirus; test: Inhibition of N7-MTase activity of N-terminal His6-tagged SARS-CoV nsp14 expressed in Escherichia coli using GpppAC4 and [3H]SAM as substrate at 50 uM preincubated with enzyme followed by substrate addition and measured after 30 mins by filter binding assay
How it was run: (§1)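 Filter binding assay in 40 mM Tris-HCl pH 8.0, 1 mM DTT, 1 mM MgCl2, 2 µM SAM, 0.1 µM 3H-SAM and 0.7 µM GpppAC4 RNA. Enzyme is nsp14 (50 nM), hRNMT (50 nM) or vaccinia D1–D12 (41 U). Compound is at 50 µM with 5% final DMSO. Reactions run 30 min at 30 °C, are stopped by ice-cold water dilution, and 3H on DEAE filters is counted. Percent inhibition is relative to a 5% DMSO control, mean of three experiments.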

[2] = tested on: Orthopoxvirus vaccinia; test: Inhibition of N7-MTase activity of Vaccinia virus mRNA capping enzyme D1/D12 complex using GpppAC4 and [3H]SAM as substrate at 50 uM preincubated with enzyme followed by substrate addition and measured after 30 mins by filter binding assay; how it was run: as §1
[3] = molecular target: RNA-N7 MTase (mRNA cap guanine-N(7) methyltransferase) (Homo sapiens, UniProt O43148); test: Inhibition of N-terminal His6-tagged human RNA-N7 MTase expressed in Escherichia coli using GpppAC4 and [3H]SAM as substrate at 50 uM preincubated with enzyme followed by substrate addition and measured after 30 mins by filter binding assay; conditions: probe GpppAC4 and [3H]SAM; how it was run: as §1
Sequence of RNA-N7 MTase (mRNA cap guanine-N(7) methyltransferase) (O43148 whole entry): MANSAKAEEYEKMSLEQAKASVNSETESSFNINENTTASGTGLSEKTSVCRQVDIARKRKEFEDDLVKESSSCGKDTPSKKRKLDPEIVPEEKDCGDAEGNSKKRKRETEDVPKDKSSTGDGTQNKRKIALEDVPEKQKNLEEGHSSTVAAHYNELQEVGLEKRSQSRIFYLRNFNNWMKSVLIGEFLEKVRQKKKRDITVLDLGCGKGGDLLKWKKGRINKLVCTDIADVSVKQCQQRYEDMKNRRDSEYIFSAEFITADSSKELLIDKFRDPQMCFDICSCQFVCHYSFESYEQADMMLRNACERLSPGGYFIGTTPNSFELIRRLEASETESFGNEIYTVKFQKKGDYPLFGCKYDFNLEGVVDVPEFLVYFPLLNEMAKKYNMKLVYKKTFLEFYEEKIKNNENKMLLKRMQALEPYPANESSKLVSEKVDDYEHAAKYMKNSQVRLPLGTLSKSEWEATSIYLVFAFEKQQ

[4] = Inhibition of N7-MTase activity of N-terminal His6-tagged SARS-CoV nsp14 expressed in Escherichia coli using GpppAC4 and [3H]SAM as substrate preincubated with enzyme followed by substrate addition and measured after 30 mins by filter binding assay; set-up: species or system Severe acute respiratory syndrome-related coronavirus
How it was run: (§2)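 Dose-response filter binding assay with nsp14 or hRNMT (each 50 nM) pre-incubated with increasing compound concentrations (5% final DMSO). Then 0.7 µM GpppAC4, 2 µM SAM and 0.1 µM 3H-SAM are added in Tris pH 8.0/DTT/MgCl2, 30 min at 30 °C. IC50 is taken from a Hill slope fit, mean of three independent experiments.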

[5] = molecular target: mRNA cap guanine-N(7) methyltransferase (Homo sapiens, UniProt O43148); test: Inhibition of N-terminal His6-tagged human RNA-N7 MTase expressed in Escherichia coli using GpppAC4 and [3H]SAM as substrate preincubated with enzyme followed by substrate addition and measured after 30 mins by filter binding assay; how it was run: as §2
Sequence of mRNA cap guanine-N(7) methyltransferase (O43148 whole entry): as above

[6] = tested on: Severe acute respiratory syndrome-related coronavirus; test: Binding affinity to SARS-CoV nsp14 assessed as increase in melting temperature at 1 mM at pH 7.5 by differential scanning fluorimetry
How it was run: (§3)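 Purified SARS-CoV nsp14 (5 µM) in 20 mM HEPES pH 7.5, 150 mM NaCl and 1X SYPRO orange, with 1 mM compound (DMSO stock; SAM and sinefungin from water). Protein is mixed with compound before dye is added. Fluorescence is read from 20 to 95 °C at 0.2 °C/min. Tm comes from curve fitting, and ΔTm is taken against a 5% DMSO control.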

[7] = tested on: Severe acute respiratory syndrome-related coronavirus; test: Binding affinity to SARS-CoV nsp14 assessed as melting temperature at 1 mM at pH 7.5 by differential scanning fluorimetry; how it was run: as §3
[8] = Binding affinity to SARS-CoV nsp14 by TSA based analysis; set-up: species or system Severe acute respiratory syndrome-related coronavirus
How it was run: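 Thermal shift assay with nsp14 (5 µM) in HEPES pH 7.5/NaCl/SYPRO orange, using increasing compound concentrations and a 20–95 °C ramp. Apparent KD is obtained by nonlinear regression with a one-site specific binding Hill slope equation.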

[9] = tested on: Severe acute respiratory syndrome-related coronavirus; test: Inhibition of 2'-O-MTase activity of SARS-CoV nsp10/16 complex at 200 uM
[10] = tested on: Zika virus; test: Inhibition of 2'-O-methyltransferase in Zika virus at 200 uM
[11] = tested on: West Nile virus; test: Inhibition of 2'-O-methyltransferase in West-Nile virus at 200 uM
[12] = tested on: Dengue virus; test: Inhibition of 2'-O-methyltransferase in Dengue virus at 200 uM
[13] = tested on: Orthopoxvirus vaccinia; test: Inhibition of 2'-O-methyltransferase activity of Vaccinia virus VP39 at 200 uM

## Nc1ncnc2c1ncn2[C@@H]1OC(CN(CCO[C@@H]2[C@H](O)C(CO)O[C@H]2n2cnc3c(N)ncnc32)S(=O)(=O)c2ccc(Cl)c([N+](=O)[O-])c2)[C@@H](O)[C@H]1O (single isomer, unassigned)
[1]
  inhibition: 97.2%
[2]
  inhibition: 2.8%
[3]
  inhibition at 0.5 h, 50 µM: 33.9%
[4]
  pIC50: 6.22
[5]
  pIC50: 3.61
[6]
  ΔTm: 10.8 °C
[7]
  Tm: > 40 °C
[8]
  pKd: 5.89
[9]
  inhibition: inactive
[10]
  inhibition: inactive
[11]
  inhibition: inactive
[12]
  inhibition: inactive
[13]
  inhibition: inactive
